In ChEMBL document CHEMBL1147580, “Antihyperglycemic activity of 2-methyl-3,4,5-triaryl-1H-pyrroles in SLM and STZ models” (2004):
Active and inactive are the calls of the source. No cut-off for these calls is given here.

Legend:
Rattus norvegicus [1] = assay: In vivo anti-hyperglycaemic activity of compound in rat sucrose(100 mg/kg, oral gavage) loaded model (SLM) at 100 mg/kg dose; format: functional
Method in brief: (§1)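 Overnight-fasted male Sprague–Dawley rats, five per group, were bled at baseline and then given the compound at 100 mg/kg by oral gavage. Sucrose (10 gm/kg) was loaded 30 min later. Blood glucose was taken at 30, 60, 90 and 120 min after the load, and % fall was calculated by the AUC method. Values are means of three experiments.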

Rattus norvegicus [2] = assay: In vivo anti-hyperglycaemic activity of compound in rat streptozotocin(60 mg/kg, ip) model (STZ) at 100 mg/kg dose
Rattus norvegicus [3] = assay: In vivo anti-hyperglycaemic activity of compound in rat sucrose(100 mg/kg, oral gavage) loaded model (SLM) at 100 mg/kg dose; NA = not active; format: functional, organism-based; set-up: dose 100 mg/kg; method in brief: as §1

Structure (SMILES)	Blood sugar lowering (Rattus norvegicus [1])	Blood sugar lowering (Rattus norvegicus [2])	Blood sugar lowering (Rattus norvegicus [3])
Cc1[nH]c(-c2ccccc2)c(-c2ccccc2)c1-c1cccc(C(F)(F)F)c1	40.8%	25.1%	
COc1ccc(-c2[nH]c(C)c(-c3ccc(F)cc3)c2-c2ccc(OC)cc2)cc1	14.7%		
Cc1[nH]c(-c2ccccc2)c(-c2ccccc2)c1-c1ccc(F)cc1	49.7%	34.7%	
Cc1[nH]c(-c2ccc(Cl)cc2)c(-c2ccc(Cl)cc2)c1-c1ccc(F)cc1			inactive
c1ccc(-c2nc(-c3ccccc3)c(-c3ccccc3)nc2-c2ccccc2)cc1	21.9%		
COc1ccc(-c2c(C)[nH]c(-c3ccccc3)c2-c2ccccc2)c(OC)c1	20.3%		
Cc1[nH]c(-c2ccccc2)c(-c2ccccc2)c1-c1ccccc1F			inactive
COc1ccc(-c2c(C)[nH]c(-c3ccccc3)c2-c2ccccc2)cc1OC	27.8%	28.6%	
Cc1[nH]c(-c2ccc(Cl)cc2)c(-c2ccc(Cl)cc2)c1-c1ccccc1F			inactive
Cc1[nH]c(-c2cccc(Cl)c2)c(-c2cccc(Cl)c2)c1-c1ccc(F)cc1			inactive
